Experimental findings from ChEMBL document CHEMBL2010797, “Exploring aigialomycin d and its analogues as protein kinase inhibitors for cancer targets” (ACS Med Chem Lett, 2011) are described below.

Experiment [1] deals with T1, MAP kinase-interacting serine/threonine-protein kinase 2 (Homo sapiens, UniProt Q9HBH9). Nature of the experiment: Inhibition of MNK2 assessed as enzyme activity at 10 uM relative to control. Set-up: scale not given: the % may be the effect or the level left. The method, boiled down: (§1)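 Single-point test at 10 μM in a 96-kinase screening panel. Reported as % of a DMSO negative control, where a lower value means stronger inhibition.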
Target sequence in this assay (Q9HBH9 whole entry, looked up): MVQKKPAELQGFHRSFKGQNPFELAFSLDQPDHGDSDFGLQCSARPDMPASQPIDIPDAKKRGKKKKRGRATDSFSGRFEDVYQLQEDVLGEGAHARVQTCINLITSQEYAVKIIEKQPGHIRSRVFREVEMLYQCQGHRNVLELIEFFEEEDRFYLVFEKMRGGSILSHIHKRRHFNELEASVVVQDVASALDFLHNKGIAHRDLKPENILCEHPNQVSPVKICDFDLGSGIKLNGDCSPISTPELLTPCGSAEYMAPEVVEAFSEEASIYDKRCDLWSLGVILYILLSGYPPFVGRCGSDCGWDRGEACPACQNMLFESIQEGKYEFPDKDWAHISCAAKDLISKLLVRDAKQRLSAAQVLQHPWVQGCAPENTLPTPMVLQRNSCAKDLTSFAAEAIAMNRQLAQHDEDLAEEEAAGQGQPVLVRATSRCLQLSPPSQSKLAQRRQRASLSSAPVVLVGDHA

The target in experiment [2] is Cyclin-dependent kinase 1 (Homo sapiens, UniProt P06493). Nature of the experiment: Inhibition of CDK1.
Cyclin-dependent kinase 1, sequence (P06493 whole entry): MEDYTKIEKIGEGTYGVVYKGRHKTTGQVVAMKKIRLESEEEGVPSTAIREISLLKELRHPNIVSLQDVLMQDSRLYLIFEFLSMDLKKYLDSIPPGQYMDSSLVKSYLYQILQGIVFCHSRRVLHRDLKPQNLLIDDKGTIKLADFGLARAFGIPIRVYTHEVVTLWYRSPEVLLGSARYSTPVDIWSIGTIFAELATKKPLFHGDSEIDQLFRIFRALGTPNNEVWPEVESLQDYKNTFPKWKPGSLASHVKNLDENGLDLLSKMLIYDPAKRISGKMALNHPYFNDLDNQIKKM
Experiment [3] has as its target T1, MAP kinase-interacting serine/threonine-protein kinase 2. Nature of the experiment: Inhibition of MNK2 using 5-FAM-TATKSGSTTKNRFVV-NH2 as substrate preincubated for 1 hr prior substrate addition measured after 2 hrs by IMAP assay.
Target sequence in this assay (Q9HBH9 whole entry): as the sequence (Q9HBH9 whole entry, looked up) above
In experiment [4] the target is Tyrosine-protein kinase receptor UFO (Homo sapiens) (UniProt P30530). In words: Inhibition of AXL assessed as enzyme activity at 10 uM relative to control. On the set-up: scale not given: the % may be the effect or the level left. The method, boiled down: as §1
Tyrosine-protein kinase receptor UFO (Homo sapiens), sequence (P30530 whole entry): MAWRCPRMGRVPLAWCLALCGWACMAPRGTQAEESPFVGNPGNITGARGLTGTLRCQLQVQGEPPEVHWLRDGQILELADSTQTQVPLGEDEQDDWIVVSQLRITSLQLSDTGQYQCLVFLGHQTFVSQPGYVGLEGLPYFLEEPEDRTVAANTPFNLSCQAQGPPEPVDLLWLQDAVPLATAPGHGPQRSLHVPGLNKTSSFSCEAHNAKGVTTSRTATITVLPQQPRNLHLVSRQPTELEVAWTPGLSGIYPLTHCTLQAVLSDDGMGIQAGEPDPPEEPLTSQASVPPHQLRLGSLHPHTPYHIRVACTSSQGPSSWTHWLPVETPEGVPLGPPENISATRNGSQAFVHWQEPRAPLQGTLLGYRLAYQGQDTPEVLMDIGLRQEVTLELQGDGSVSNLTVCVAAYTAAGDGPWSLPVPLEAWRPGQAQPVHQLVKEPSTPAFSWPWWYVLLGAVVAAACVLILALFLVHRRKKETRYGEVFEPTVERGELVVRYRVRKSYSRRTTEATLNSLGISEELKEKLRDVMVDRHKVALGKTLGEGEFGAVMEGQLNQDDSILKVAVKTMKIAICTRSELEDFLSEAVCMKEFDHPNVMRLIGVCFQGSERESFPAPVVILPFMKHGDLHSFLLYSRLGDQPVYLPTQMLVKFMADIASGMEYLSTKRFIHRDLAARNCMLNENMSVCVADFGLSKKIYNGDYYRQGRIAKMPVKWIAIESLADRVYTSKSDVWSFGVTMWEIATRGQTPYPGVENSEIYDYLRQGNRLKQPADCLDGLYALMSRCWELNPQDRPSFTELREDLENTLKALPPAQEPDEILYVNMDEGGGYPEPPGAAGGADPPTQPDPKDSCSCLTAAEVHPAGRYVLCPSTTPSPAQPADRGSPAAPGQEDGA
Experiment [5] concerns the target Cyclin-dependent kinase 2/cyclin A (Homo sapiens) (UniProt P24941+P20248+P78396). Nature of the experiment: Inhibition of CDK2/cyclin A using 5-FAM-GGGPATPKKAKKL-COOH as substrate at 10 uM after 1 hr by IMAP assay. The format is protein-complex assay. The method, boiled down:
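IMAP fluorescence-polarization enzyme assay on CDK2/cyclin A, testing competition at the ATP site. Compounds tested at 10 μM, with purvalanol A at 1 μM as reference. Percent inhibition is the average ± SD of three independent experiments, or the mean of two for some compounds.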

Experiment [6] concerns the target T2, Serine/threonine-protein kinase PLK4 (Homo sapiens, UniProt O00444).
T2 sequence (O00444 whole entry): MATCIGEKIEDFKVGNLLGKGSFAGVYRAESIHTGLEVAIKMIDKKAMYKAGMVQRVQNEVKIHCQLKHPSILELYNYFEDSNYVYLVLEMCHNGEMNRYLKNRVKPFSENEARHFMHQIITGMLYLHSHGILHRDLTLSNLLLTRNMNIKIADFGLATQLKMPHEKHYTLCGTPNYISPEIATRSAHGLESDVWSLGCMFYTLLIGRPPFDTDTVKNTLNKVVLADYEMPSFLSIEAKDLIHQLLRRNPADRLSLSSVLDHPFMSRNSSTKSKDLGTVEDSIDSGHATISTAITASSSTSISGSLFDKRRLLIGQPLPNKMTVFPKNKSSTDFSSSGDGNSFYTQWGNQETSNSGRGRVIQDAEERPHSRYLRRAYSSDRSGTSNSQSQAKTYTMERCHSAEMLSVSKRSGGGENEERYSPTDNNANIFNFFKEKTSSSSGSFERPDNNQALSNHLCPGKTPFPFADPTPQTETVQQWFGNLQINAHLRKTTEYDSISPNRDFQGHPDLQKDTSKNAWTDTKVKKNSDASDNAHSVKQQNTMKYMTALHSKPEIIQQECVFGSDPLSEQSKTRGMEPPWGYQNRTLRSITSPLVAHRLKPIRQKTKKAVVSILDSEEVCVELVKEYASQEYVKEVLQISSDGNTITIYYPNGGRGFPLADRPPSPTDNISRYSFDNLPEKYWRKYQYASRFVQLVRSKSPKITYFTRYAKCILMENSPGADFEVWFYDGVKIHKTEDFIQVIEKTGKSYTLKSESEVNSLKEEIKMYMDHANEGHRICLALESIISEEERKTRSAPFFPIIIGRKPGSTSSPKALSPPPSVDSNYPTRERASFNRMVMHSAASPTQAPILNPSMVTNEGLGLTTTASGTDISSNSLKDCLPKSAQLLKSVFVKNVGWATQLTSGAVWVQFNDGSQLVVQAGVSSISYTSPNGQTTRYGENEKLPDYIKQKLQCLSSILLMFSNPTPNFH
Nature of the experiment: Inhibition of PLK4.

Experiment [7] has as its target T3, Receptor-type tyrosine-protein kinase FLT3 (Homo sapiens, UniProt P36888).
T3 sequence (P36888 whole entry): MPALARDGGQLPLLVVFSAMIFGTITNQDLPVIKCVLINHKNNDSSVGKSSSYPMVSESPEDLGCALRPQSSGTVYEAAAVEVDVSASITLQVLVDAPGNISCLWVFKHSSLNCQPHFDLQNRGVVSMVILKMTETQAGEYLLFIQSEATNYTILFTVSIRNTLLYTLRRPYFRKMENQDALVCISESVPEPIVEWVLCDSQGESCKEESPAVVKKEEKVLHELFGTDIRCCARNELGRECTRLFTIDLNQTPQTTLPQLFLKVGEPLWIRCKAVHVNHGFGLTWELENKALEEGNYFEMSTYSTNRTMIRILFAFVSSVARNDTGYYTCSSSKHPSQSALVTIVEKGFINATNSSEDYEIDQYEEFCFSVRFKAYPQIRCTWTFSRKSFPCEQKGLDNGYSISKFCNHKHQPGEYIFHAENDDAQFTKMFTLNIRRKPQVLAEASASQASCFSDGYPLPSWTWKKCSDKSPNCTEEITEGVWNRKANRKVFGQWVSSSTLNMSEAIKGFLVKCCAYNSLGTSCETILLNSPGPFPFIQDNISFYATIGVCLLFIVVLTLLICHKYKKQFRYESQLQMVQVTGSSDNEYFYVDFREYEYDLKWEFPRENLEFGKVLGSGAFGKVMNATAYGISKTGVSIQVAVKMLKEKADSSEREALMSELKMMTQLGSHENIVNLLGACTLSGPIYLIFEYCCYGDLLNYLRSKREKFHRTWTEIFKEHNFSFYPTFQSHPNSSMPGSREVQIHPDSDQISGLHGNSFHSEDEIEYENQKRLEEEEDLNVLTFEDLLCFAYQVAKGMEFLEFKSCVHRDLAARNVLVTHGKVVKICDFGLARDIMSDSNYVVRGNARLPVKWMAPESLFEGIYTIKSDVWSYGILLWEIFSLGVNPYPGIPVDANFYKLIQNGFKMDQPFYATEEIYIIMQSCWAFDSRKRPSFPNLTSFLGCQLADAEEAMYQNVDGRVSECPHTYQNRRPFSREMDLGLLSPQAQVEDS
Nature of the experiment: Inhibition of FLT3.

pIC50, pKd: −log10 of the molar value.

On to `C[C@H]1C/C=C/[C@@H](O)[C@@H](O)CC/C=C/c2cc(O)cc(O)c2C(=O)O1` [AIGIALOMYCIN D], for which the Activity in experiment [1] turned out to be 0.15%; in experiment [4] it was 4.7%. Further, the pIC50 was 5.22 in experiment [2] and 6.35 in experiment [3]. In experiment [5], this molecule registered an inhibition of 55%. The pKd was 6.59 in experiment [6] and 6.52 in experiment [7].
